Results from ChEMBL document CHEMBL3877264, “Quinolidene-rhodanine conjugates: Facile synthesis and biological evaluation” (Eur J Med Chem, 2017).
Converted amounts (≈) assume the structure as drawn.

Legend:
Escherichia coli [1] = experiment: Antibacterial activity against Escherichia coli NCIM 2688 measured after 8 hrs; format: functional; details: NCIM 2688, 8 h
Outline: (§1)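 Bacteria grown in LB at 37 °C and 180 rpm to OD 1. Compounds added to wells, then 0.1% inoculum of 1 OD culture (620 nm). Growth read as OD at 620 nm after 8 h for gram-negative and after 12 h for gram-positive strains.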

[2] = tested on: Mycobacterium tuberculosis; experiment: Growth inhibition of Mycobacterium tuberculosis H37Ra ATCC 25177 at dormant stage at 100 ug/ml measured after 12 days by XTT dye based two fold dilution method relative to control; format: functional; details: H37Ra ATCC 25177, 288 h, read-out: GI
Outline: (§2)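 MTB H37Ra was grown in Dubos medium, then exposed in Mycobacterium pheli minimal medium (pH 6.6) to compounds dissolved in DMSO. The assay ended on day 8 (active) or day 12 (dormant). Viable cells were measured by XTT reduction menadione assay at 470 nm, blank-corrected, relative to vehicle control. Triplicates were expressed as mean ± SD. MIC came from dose-response curves.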

[3] = tested on: Mycobacterium tuberculosis; experiment: Growth inhibition of Mycobacterium tuberculosis H37Ra ATCC 25177 at active stage measured after 8 days by XTT dye based two fold dilution method; format: functional; details: H37Ra ATCC 25177, 192 h; outline: as §2
[4] = tested on: Mycobacterium tuberculosis; experiment: Growth inhibition of Mycobacterium tuberculosis H37Ra ATCC 25177 at active stage at 0.78 ug/ml measured after 8 days by XTT dye based two fold dilution method relative to control; format: functional; details: H37Ra ATCC 25177, 192 h, read-out: GI; outline: as §2
[5] = tested on: Mycobacterium tuberculosis; experiment: Growth inhibition of Mycobacterium bovis BCG ATCC 35743 at dormant stage at 1.56 ug/ml measured after 12 days by nitrate reductase dye based two fold dilution method relative to control; format: functional; details: BCG str. ATCC 35743, 288 h, read-out: GI
Outline: (§3)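 M. bovis BCG was grown in Dubos medium and assayed in Mycobacterium pheli minimal medium (pH 6.6), with compounds from DMSO stocks. Incubation lasted 8 days for active and 12 days for dormant cultures. Viability was read by nitrate reductase at 540 nm against cell-free blanks, with vehicle set as 100% growth. Primary screen was at 30, 10 and 3 µg/ml, in triplicate, mean ± SD. MIC was taken from dose-response curves.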

[6] = Cytotoxicity against human HeLa cells measured after 48 hrs by MTT assay; format: toxicity, cell-based
[7] = tested on: Mycobacterium tuberculosis; experiment: Growth inhibition of Mycobacterium tuberculosis H37Ra ATCC 25177 at dormant stage at 12.5 ug/ml measured after 12 days by XTT dye based two fold dilution method relative to control; format: functional; details: H37Ra ATCC 25177, 288 h, read-out: GI
[8] = tested on: Mycobacterium tuberculosis; experiment: Growth inhibition of Mycobacterium bovis BCG ATCC 35743 at active stage at 6.25 ug/ml measured after 8 days by nitrate reductase dye based two fold dilution method relative to control; format: functional; details: BCG str. ATCC 35743, 192 h, read-out: GI; outline: as §3
[9] = tested on: Mycobacterium tuberculosis; experiment: Growth inhibition of Mycobacterium tuberculosis H37Ra ATCC 25177 at dormant stage at 3.13 ug/ml measured after 12 days by XTT dye based two fold dilution method relative to control; format: functional; details: H37Ra ATCC 25177, 288 h, read-out: GI; outline: as §2
[10] = Selectivity index, ratio of GI50 for HUVEC to MIC for Mycobacterium bovis BCG ATCC 35743 at dormant stage; details: pooled result: one value given for 6 cell lines, strains, targets or settings
Outline: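 SI is the cell-line GI50 divided by the dormant-stage mycobacterial MIC. […] THP-1 macrophages were PMA-differentiated for 24 h.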

[11] = tested on: Mycobacterium tuberculosis; experiment: Growth inhibition of Mycobacterium tuberculosis H37Ra ATCC 25177 at dormant stage at 6.25 ug/ml measured after 12 days by XTT dye based two fold dilution method relative to control; format: functional; details: H37Ra ATCC 25177, 288 h, read-out: GI; outline: as §2
Staphylococcus aureus [12] = experiment: Growth inhibition of Staphylococcus aureus NCIM 2010 at 30 ug/ml measured after 12 hrs relative to control; format: functional; details: NCIM 2010, 12 h, read-out: GI; outline: as §1
[13] = tested on: Mycobacterium tuberculosis; experiment: Growth inhibition of Mycobacterium bovis BCG ATCC 35743 at active stage at 25 ug/ml measured after 8 days by nitrate reductase dye based two fold dilution method relative to control; format: functional; details: BCG str. ATCC 35743, 192 h, read-out: GI; outline: as §3
[14] = Cytotoxicity against human A549 cells measured after 48 hrs by MTT assay; format: toxicity, cell-based
[15] = Cytotoxicity against human A549 cells assessed as growth inhibition at 100 ug/ml measured after 48 hrs by MTT assay relative to control; format: toxicity, cell-based; details: read-out: GI
[16] = Cytotoxicity against human PANC1 cells assessed as growth inhibition at 100 ug/ml measured after 48 hrs by MTT assay relative to control; format: toxicity, cell-based, PANC-1; details: read-out: GI
[17] = Cytotoxicity against human PANC1 cells measured after 48 hrs by MTT assay; format: toxicity, cell-based, PANC-1
[18] = tested on: Mycobacterium tuberculosis; experiment: Growth inhibition of Mycobacterium bovis BCG ATCC 35743 at active stage at 50 ug/ml measured after 8 days by nitrate reductase dye based two fold dilution method relative to control; format: functional; details: BCG str. ATCC 35743, 192 h, read-out: GI
Candida albicans = experiment: Antifungal activity against Candida albicans NCIM 3471 by standard agar method; format: functional
Outline: (§4)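 MICs determined by standard agar method; DMSO as solvent control.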

Staphylococcus aureus [19] = experiment: Growth inhibition of Staphylococcus aureus NCIM 2010 at 3 ug/ml measured after 12 hrs relative to control; format: functional; details: NCIM 2010, 12 h, read-out: GI; outline: as §1
[20] = Cytotoxicity against […]-differentiated human THP1 cells measured after 48 hrs by MTT assay; format: toxicity, cell-based, THP-1
Outline: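 MTT assay with 48 h compound exposure. THP-1 macrophages made by 24 h PMA treatment. Each concentration tested in triplicate in one experiment. % cytotoxicity = (control−test)/(control−blank)×100, with control = cells + DMSO and blank = medium without cells. IC50 from % survival versus concentration plots.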

[21] = tested on: Mycobacterium tuberculosis; experiment: Growth inhibition of Mycobacterium bovis BCG ATCC 35743 at active stage at 3.13 ug/ml measured after 8 days by nitrate reductase dye based two fold dilution method relative to control; format: functional; details: BCG str. ATCC 35743, 192 h, read-out: GI; outline: as §3
Staphylococcus aureus [22] = experiment: Antibacterial activity against of Staphylococcus aureus NCIM 2010 measured after 12 hrs; format: functional; details: NCIM 2010, 12 h; outline: as §1
[23] = Antifungal activity against Fusarium oxysporum NCIM 1332 by standard agar method; format: functional; outline: as §4
[24] = tested on: Mycobacterium tuberculosis; experiment: Growth inhibition of Mycobacterium bovis BCG ATCC 35743 at dormant stage at 3 ug/ml measured after 12 days by nitrate reductase dye based two fold dilution method relative to control; format: functional; details: BCG str. ATCC 35743, 288 h, read-out: GI; outline: as §3
[25] = tested on: Mycobacterium tuberculosis; experiment: Growth inhibition of Mycobacterium tuberculosis H37Ra ATCC 25177 at dormant stage at 25 ug/ml measured after 12 days by XTT dye based two fold dilution method relative to control; format: functional; details: H37Ra ATCC 25177, 288 h, read-out: GI; outline: as §2
[26] = tested on: Mycobacterium tuberculosis; experiment: Growth inhibition of Mycobacterium tuberculosis H37Ra ATCC 25177 at active stage at 1.56 ug/ml measured after 8 days by XTT dye based two fold dilution method relative to control; format: functional; details: H37Ra ATCC 25177, 192 h, read-out: GI; outline: as §2
Bacillus subtilis = experiment: Growth inhibition of Bacillus subtilis NCIM 2079 at 10 ug/ml measured after 12 hrs relative to control; format: functional; details: NCIM 2079, 12 h, read-out: GI; outline: as §1
Escherichia coli [27] = experiment: Growth inhibition of Escherichia coli NCIM 2688 at 30 ug/ml measured after 8 hrs relative to control; format: functional; details: NCIM 2688, 8 h, read-out: GI; outline: as §1
[28] = tested on: Mycobacterium tuberculosis; experiment: Growth inhibition of Mycobacterium bovis BCG ATCC 35743 at active stage at 1.56 ug/ml measured after 8 days by nitrate reductase dye based two fold dilution method relative to control; format: functional; details: BCG str. ATCC 35743, 192 h, read-out: GI; outline: as §3

Row | SMILES | MIC (Escherichia coli [1]) [µg/mL] | inhibition of growth at 100 µg/mL [2] [%] | IC50 [3] [µg/mL] | IC90 [3] [µg/mL] | inhibition of growth at 0.78 µg/mL [4] [%] | inhibition of growth at 1.56 µg/mL [5] [%] | GI50 at 48 h [6] [µg/mL] | inhibition of growth at 12.5 µg/mL [7] [%] | inhibition of growth at 6.25 µg/mL [8] [%] | inhibition of growth at 3.13 µg/mL [9] [%] | Selectivity Index [10] | inhibition of growth at 6.25 µg/mL [11] [%] | inhibition of growth at 30 µg/mL (Staphylococcus aureus [12]) [%] | inhibition of growth at 25 µg/mL [13] [%] | GI50 at 48 h [14] [µg/mL] | inhibition at 48 h, 100 ug/ml [15] [%] | inhibition at 48 h, 100 ug/ml [16] [%] | GI50 at 48 h [17] [µg/mL] | inhibition of growth at 50 µg/mL [18] [%] | MIC (Candida albicans) [µg/mL] | also measured
1 | COc1ccc2nc(Cl)c(/C=C3\SC(=S)NC3=O)cc2c1 | > 30 | 91.6 | 6.9 (≈ 20.5 µM) | 14.3 (≈ 42.5 µM) | -20.6 | -28.8 | > 100 | 72.7 | 95.7 | 4.7 | 14.7 | 27.4 | 103 | 88.2 | > 100 | 22.2 | 24.9 | > 100 | 97.3 | 150 (≈ 445 µM) | inhibition of growth at 3 µg/mL (Staphylococcus aureus [19]): 68.7%; GI50 at 48 h [20]: > 100 µg/mL; inhibition of growth at 3.13 µg/mL [21]: 14.9%; MIC (Staphylococcus aureus [22]): 7.86 µg/mL (≈ 23.3 µM); MIC [23]: 125 µg/mL (≈ 371 µM); inhibition of growth at 3 µg/mL [24]: -46.3%; inhibition of growth at 25 µg/mL [25]: 87.8%; inhibition of growth at 1.56 µg/mL [26]: 23.1%; inhibition of growth at 10 µg/mL (Bacillus subtilis): 22.7%; inhibition of growth at 30 µg/mL (Escherichia coli [27]): 61.2%; inhibition of growth at 1.56 µg/mL [28]: -39.1%
2 | Cc1cccc2cc(/C=C3\SC(=S)NC3=O)c(Cl)nc12 | > 30 | 104 | 4.8 (≈ 15 µM) | 18.2 (≈ 56.7 µM) | 20.1 | -20.5 | > 100 | 49.2 | 87.8 | -0.35 | 10.4 | 38.3 | 12.6 | 99.3 | > 100 | 32.9 | 30.9 | > 100 | 98.4 | 200 (≈ 623 µM) | inhibition of growth at 3 µg/mL (Staphylococcus aureus [19]): -3.27%; GI50 at 48 h [20]: > 100 µg/mL; inhibition of growth at 3.13 µg/mL [21]: -17.7%; MIC (Staphylococcus aureus [22]): > 30 µg/mL; MIC [23]: 200 µg/mL (≈ 623 µM); inhibition of growth at 3 µg/mL [24]: -6.23%; inhibition of growth at 25 µg/mL [25]: 103%; inhibition of growth at 1.56 µg/mL [26]: 29.6%; inhibition of growth at 10 µg/mL (Bacillus subtilis): -0.291%; inhibition of growth at 30 µg/mL (Escherichia coli [27]): 39.9%; inhibition of growth at 1.56 µg/mL [28]: -33.4%
